Values after ≈ are worked out from the molar mass of the structure shown.
Tests used:
[1] = system: Escherichia coli; assay: Antibacterial activity against Escherichia coli ATCC 15224 at 40 mg/mL after 24 hrs by disc diffusion method; format: functional; settings: ATCC 15224, 24 h, read-out: DIZ
Outline: (§1)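 Disc diffusion. Strains grown in nutrient broth at 37 °C for 24 h. 1% culture (about 10^6 CFU/mL) mixed into nutrient agar at 45 °C and poured. 4 mm paper discs received compound at 40 mg/mL stock in DMSO; final concentrations tested were […]. DMSO served as negative control, roxithromycin and cefixime as positive controls. Triplicate plates incubated at 37 °C for 24 h. Complete-inhibition zone diameter (mm) recorded as the mean of 3.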

[2] = system: Staphylococcus aureus; assay: Antibacterial activity against Staphylococcus aureus ATCC 6538 at 40 mg/mL after 24 hrs by disc diffusion method; format: functional; settings: ATCC 6538, 24 h, read-out: DIZ; outline: as §1
[3] = system: Bacillus spizizenii; assay: Antibacterial activity against Bacillus subtilis ATCC 6633 at 40 mg/mL after 24 hrs by disc diffusion method; format: functional; settings: ATCC 6633, 24 h, read-out: DIZ; outline: as §1
[4] = system: Klebsiella aerogenes; assay: Antibacterial activity against Enterobacter aerogenes ATCC 13048 at 40 mg/mL after 24 hrs by disc diffusion method; format: functional; settings: ATCC 13048, 24 h, read-out: DIZ; outline: as §1
[5] = system: Bordetella bronchiseptica; assay: Antibacterial activity against Bordetella bronchiseptica ATCC 4617 at 40 mg/mL after 24 hrs by disc diffusion method; format: functional; settings: ATCC 4617, 24 h, read-out: DIZ; outline: as §1
[6] = system: Salmonella typhimurium; assay: Antibacterial activity against Salmonella typhimurium ATCC 14028 at 40 mg/mL after 24 hrs by disc diffusion method; format: functional, Salmonella enterica subsp. enterica serovar Typhimurium; settings: Salmonella enterica, ATCC 14028, 24 h; read-out: DIZ; outline: as §1
[7] = system: Artemia salina; assay: Cytotoxicity in brine shrimp assessed as mortality after 24 hrs; format: functional; settings: read-out: LD50 (the source's name)
[8] = system: Aspergillus fumigatus; assay: Antifungal activity against Aspergillus fumigatus FCBP 66 at 40 mg/mL after 7 days by disc diffusion method; format: functional; settings: FCBP 66, 168 h, read-out: DIZ
Outline: (§2)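 Disc diffusion on SDA. Fungi cultured at 28 °C for 24 h. 4 mm discs received compound at 40 mg/mL stock in DMSO. DMSO served as negative control, terbinafine as positive control. Plates incubated at 28 °C for 7 days. Growth diameter (mm) measured and inhibition calculated against the negative control. MIC taken as the lowest concentration with no growth.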

[9] = system: Aspergillus flavus; assay: Antifungal activity against Aspergillus flavus FCBP 0064 at 40 mg/mL after 7 days by disc diffusion method; format: functional; settings: FCBP 0064, 168 h, read-out: DIZ; outline: as §2
[10] = system: Mucor; assay: Antifungal activity against Mucor FCBP 0400 at 40 mg/mL after 7 days by disc diffusion method; format: functional; settings: FCBP 0400, 168 h, read-out: DIZ; outline: as §2
[11] = system: Aspergillus niger; assay: Antifungal activity against Aspergillus niger FCBP 0198 at 40 mg/mL after 7 days by disc diffusion method; format: functional; settings: FCBP 0198, 168 h, read-out: DIZ; outline: as §2
[12] = system: Agrobacterium tumefaciens; assay: Antitumor activity against Agrobacterium tumefaciens -induced tumor at 100 ug/ml after 21 days by potato disc bioassay technique; format: functional
Outline: (§3)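 Potato disc assay with 48 h culture of A. tumefaciens At-10. Inoculum contained compound at […]. Red-skinned potatoes sterilized in 0.1% HgCl2; 8 mm × 4 mm discs placed ten per 1.5% agar plate, […] each. Incubated at 28 °C in the dark for 21 days, in triplicate. Discs stained with Lugol's and tumors counted. Percent inhibition calculated against the negative control.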

[13] = system: Agrobacterium tumefaciens; assay: Antitumor activity against Agrobacterium tumefaciens -induced tumor at 1000 ug/ml after 21 days by potato disc bioassay technique; format: functional; outline: as §3
[14] = system: Agrobacterium tumefaciens; assay: Antitumor activity against Agrobacterium tumefaciens -induced tumor at 10 ug/ml after 21 days by potato disc bioassay technique; format: functional; outline: as §3

Structure (SMILES) | zone of inhibition at 40000 µg/mL [1] [mm] | zone of inhibition at 40000 µg/mL [2] [mm] | zone of inhibition at 40000 µg/mL [3] [mm] | zone of inhibition at 40000 µg/mL [4] [mm] | zone of inhibition at 40000 µg/mL [5] [mm] | zone of inhibition at 40000 µg/mL [6] [mm] | further results
C=CC1=C(C(=O)O)N2C(=O)[C@@H](NC(=O)/C(=N\OCC(=O)O)c3csc(N)n3)[C@H]2SC1 [CEFIXIME] | 24 | 26 | 25 | 10 | 13 | 26 | 
COc1cccc2c1C(=O)c1c(O)c3c(c(O)c1C2=O)C[C@@](O)(C(=O)CO)C[C@@H]3O[C@H]1C[C@H](N)[C@H](O)[C@H](C)O1 [DOXORUBICIN] |  |  |  |  |  |  | LC50 [7]: 0.434 mg/L (≈ 0.798 µM)
CC[C@H]1OC(=O)[C@H](C)[C@@H](O[C@H]2C[C@@](C)(OC)[C@@H](O)[C@H](C)O2)[C@H](C)[C@@H](O[C@@H]2O[C@H](C)C[C@H](N(C)C)[C@H]2O)[C@](C)(O)C[C@@H](C)/C(=N\OCOCCOC)[C@H](C)[C@@H](O)[C@]1(C)O [ROXITHROMYCIN] | 14 | 14 | 10 | 12 | 19 | 16 | 
CN(C/C=C/C#CC(C)(C)C)Cc1cccc2ccccc12 [TERBINAFINE] |  |  |  |  |  |  | zone of inhibition at 40000 µg/mL [8]: 35 mm; zone of inhibition at 40000 µg/mL [9]: 35 mm; zone of inhibition at 40000 µg/mL [10]: 32 mm; zone of inhibition at 40000 µg/mL [11]: 35 mm
CC[C@]1(O)C[C@H]2CN(CCc3c([nH]c4ccccc34)[C@@](C(=O)OC)(c3cc4c(cc3OC)N(C=O)[C@H]3[C@@](O)(C(=O)OC)[C@H](OC(C)=O)[C@]5(CC)C=CCN6CC[C@]43[C@@H]65)C2)C1 [VINCRISTINE] |  |  |  |  |  |  | Activity [12]: 100%; Activity [13]: 100%; Activity [14]: 100%
